Bioassay records deposited in PubChem BioAssay by several laboratories.
PLC-beta3 inh: blocks human PLC-beta3 enzyme activity; actives 0.18% (n = 370,000); Purified PLC-beta3, fluorogenic substrate, fluorescence; Q01970; inhibition, % at 12.2 µM; in the data active = inhibition above about 11%;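 also: 0% = median of compound wells on plate and 100% = full blocker control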
VIM-2 inhibitor: inhibitors of Pseudomonas aeruginosa VIM-2 metallo-beta-lactamase; actives 0.89% (n = 290,000); purified VIM-2, nitrocefin hydrolysis, epi-absorbance fluorescence; inhibition, % at 5.6 µM;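 active = inhibition above the mean of all tested compounds plus 3 SD, cutoff set per screening run, cut at about 7.5% in these data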;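 also: red hydrolysis product quenches plate fluorescence so inhibitors raise well fluorescence; 0% = enzyme with DMSO and 100% = DMSO without enzyme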
IMP-1 inh: inhibitors of Pseudomonas aeruginosa IMP-1 metallo-beta-lactamase | purified IMP-1, nitrocefin hydrolysis, epi-absorbance fluorescence | inhibition, % at 5.6 µM | actives 0.45% (n = 290,000);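 active = inhibition above the mean plus 3 SD of all compounds in the same screening run, cut at about 4.5% in these data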;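 also: 0% = IMP-1 with DMSO and 100% = DMSO wells lacking enzyme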
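System – purified recombinant IMP-1 beta-lactamase · Input – IMP-1 dispensed at 0.2 nM · Timing – 15 min preincubation plus 25 min reaction at 25 °C · Signal – Epi-absorbance fluorescence, 480 nm excitation, 530 nm emission · Measure – percent IMP-1 inhibition derived from blank-referenced optical density · Controls – Enzyme-plus-DMSO low control, enzyme-free DMSO high control · Replication – singlicate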
PvdQ acylase: blocks Pseudomonas aeruginosa PvdQ acylase activity | purified PvdQ acylase, fluorescence plate reader | inhibition, % at 10 µM | actives 0.063% (n = 340,000); in the data active = inhibition above about 30%, passing the limit was not always enough;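 also: 0% = vehicle neutral wells and 100% = reference inhibitor wells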
PLCg1 inh: inhibitors of human phospholipase C gamma1 | P19174 | purified PLC-gamma1, fluorogenic substrate, fluorescence | inhibition, % at 12.2 µM | actives 0.84% (n = 370,000) | AID 720700
PLCgamma1 ctr: counter-screen for PLC-beta3 inhibitors: inhibitors of human PLC-gamma1; shares compounds with PLCg1 inh; AID 743258; inhibition, % at 12.3 µM; actives 3.1% (n = 3,300); purified PLC-gamma1, fluorogenic substrate, fluorescence
PLCb3 confirm: human PLC-beta3 inhibition, confirmation; purified PLC-beta3, fluorogenic substrate fluorescence; inhibition, % at 12.3 µM; actives 1% (n = 3,300); shares compounds with PLCg1 inh; in the data active = inhibition above about 11%
An asterisk follows results filed as active; x = no result shown. The list is not random: actives were taken first. Their share in the collection is about 2%. Rule as the data show it, unless noted: active = inhibition above about 9.5%; inactive = the rest.

SMILES | PLC-beta3 inh | VIM-2 inhibitor | IMP-1 inh | PvdQ acylase | PLCg1 inh | PLCgamma1 ctr | PLCb3 confirm
O=P(OCCCl)(OCCCl)OCCCl | -1 | x | x | x | -1 | x | x
C=Cn1ccnc1P(=S)(c1ccn(C)c1)c1nccn1C=C | 5 | -4 | -3 | -12 | 14* | -8 | -5
CC(c1ccccc1)n1cncc1C(=O)O (stereo not given) | 6 | -3 | 1 | 2 | 11* | -6 | -5
NC(=O)CSP(=O)(c1ccccc1)c1ccccc1 | 2 | 0 | 3 | -7 | 3 | x | x
Cc1ccccc1C(=O)NCCN1CCC2(CC1)C(=O)NCN2c1ccccc1 | 0 | x | x | x | 5 | x | x
N#CCC[C@@H]1CC[C@]2(CCCN(Cc3ccccn3)C2)O1 | -2 | x | x | x | -3 | x | x
COc1ccc(OC)c(NP(=O)(Oc2ccccc2)Oc2ccccc2)c1 | -1 | -3 | -2 | -29 | 11* | -1 | 1
O=P(/C(=N/O)N1CCCCC1)(N1CCOCC1)N1CCOCC1 | 4 | -1 | -5 | -10 | 9.6* | 8 | 2
N#CC1c2ccccc2-n2nncc2CN1S(=O)(=O)c1ccccc1 (stereo not given) | 4 | x | x | -5 | 11* | -7 | -5
CC(C)S(=O)(=O)N1Cc2ccc(Br)cc2-n2nncc2C1 | -1 | x | x | x | 2 | x | x
CN1c2ccc(Br)cc2[C@@H]2NCC[C@@H]2[C@@H]1CO | -19 | x | x | x | -16 | x | x
O=S(=O)(NC1CN2CCC1CC2)c1ccc(Cl)cc1 (stereo not given) | -4 | -3 | -5 | 9 | 4 | x | x
CCn1ccnc1CN1CCCC(C(=O)c2cccc(C(F)(F)F)c2)C1 (stereo not given) | 5 | -4 | -4 | -5 | 11* | -5 | -2
CC(NC(=O)OC1CC2CCC1(C)C2(C)C)P(=O)(Oc1ccccc1)Oc1ccccc1 (stereo not given) | 2 | x | x | x | 3 | x | x
Nc1ncnc2c1ncn2[C@@H]1O[C@H](COP(=O)(O)CP(=O)(O)O)[C@@H](O)[C@H]1O | 1 | x | x | -9 | 73* | 79* | -2
Cc1cccc(C(C)c2cnc[nH]2)c1C (stereo not given) | 0 | x | x | x | -2 | x | x
CC1(C)CN=C(NCc2ccccc2Cl)S1 | -1 | -2 | -6 | -1 | 12* | 0 | 2
O=P(O)(O)C12CC3CC(CC(C3)C1)C2 | 9 | 5 | -2 | -14 | 13* | -4 | -1
CCCC(=O)N1c2ccc(Cl)cc2C(c2ccccc2)=NCC1C(=O)NC(C)(C)C (stereo not given) | -1 | x | x | x | -3 | x | x
Brc1ccc2c(c1)-n1nncc1CNC2 | 3 | x | x | x | 3 | x | x
CC(=O)c1ccc2c(c1)C1C(Cl)C(Sc3ccccc3[N+](=O)[O-])CC1C(c1ccccc1[N+](=O)[O-])N2 (stereo not given) | -46 | -2 | 1 | -17 | -39 | x | x
